Assay results from ChEMBL document CHEMBL4765231 (J Med Chem, 2016).
≈ marks a conversion by molar mass, not a printed value. Calls of active or inactive are those of the source. No cut-off for these calls is given here.

Legend:
[1] = organism: Oryctolagus cuniculus; assay: Cardioprotective activity in New Zealand White rabbit heart assessed as reversal of ATX-II induced late sodium current prolongation in change in duration of monophasic action potential at 90 percent repolarization at 1 uM by electrocardiographic analysis relative to control; format: functional
[2] = tested on: Oryctolagus cuniculus; assay: Cardioprotective activity in rabbit model of left circumflex artery ligation-induced ischemia assessed as inhibition of VT-VF at 0.125 to 1.5 mg/kg by electrocardiographic analysis; format: functional, organism-based; conditions: dose 0.125-1.5 mg/kg
[3] = Intrinsic clearance in human hepatocytes; format: ADME, cell-based, Hepatocyte; conditions: read-out: CLH
How it was run: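 Clearance measured in pooled human hepatocytes with tritium-labelled compound.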

[4] = Toxicity in New Zealand rabbit model of LAD coronary artery occlusion-induced ischemia-reperfusion injury assessed as effect on heart rate at 0.25 to 0.5 uM; set-up: species or system Oryctolagus cuniculus; conditions: in vivo, dose 0.25-0.5 µM
[5] = Inhibition of peak sodium current (unknown origin) by manual patch clamp method; set-up: species or system Homo sapiens
[6] = Metabolic stability in human microsomes assessed as half life; format: ADME, Microsome
[7] = Solubility of compound in water; format: physicochemical
[8] = Half-life in iv dosed Sprague-Dawley rat; format: ADME, organism-based; conditions: in vivo
[9] = Permeability of compound across apical to basolateral side in human Caco-2 cells; format: ADME, cell-based; conditions: read-out: permeability
[10] = Volume of distribution at steady state in iv dosed Sprague-Dawley rat; format: ADME, organism-based; conditions: in vivo, read-out: Vdss
[11] = target: T1, Sodium channel protein type 1 subunit alpha (Homo sapiens, UniProt P35498); assay: Inhibition of peak NaV1.1 (unknown origin) at 10 uM at 10 Hz frequency by manual patch clamp technique
How it was run: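 Whole-cell manual patch clamp at room temperature, with series resistance compensated 90%.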

[12] = organism: Oryctolagus cuniculus; assay: Cardioprotective activity in New Zealand rabbit model of LAD coronary artery occlusion-induced ischemia-reperfusion injury assessed as inhibition of ST segment elevation at 0.25 uM for 30 mins followed by induction of ischemia for 15 mins and subsequent reperfusion for 15 mins by electrocardiographic analysis; format: functional; set-up: scale not given: the % may be the effect or the level left; conditions: time 60 min, 1 h
[13] = target: T2, Sodium channel protein type 4 subunit alpha (Homo sapiens, UniProt P35499); assay: Inhibition of NaV1.4 (unknown origin) at 10 Hz frequency by whole cell manual patch clamp technique
T2 sequence (P35499 whole entry): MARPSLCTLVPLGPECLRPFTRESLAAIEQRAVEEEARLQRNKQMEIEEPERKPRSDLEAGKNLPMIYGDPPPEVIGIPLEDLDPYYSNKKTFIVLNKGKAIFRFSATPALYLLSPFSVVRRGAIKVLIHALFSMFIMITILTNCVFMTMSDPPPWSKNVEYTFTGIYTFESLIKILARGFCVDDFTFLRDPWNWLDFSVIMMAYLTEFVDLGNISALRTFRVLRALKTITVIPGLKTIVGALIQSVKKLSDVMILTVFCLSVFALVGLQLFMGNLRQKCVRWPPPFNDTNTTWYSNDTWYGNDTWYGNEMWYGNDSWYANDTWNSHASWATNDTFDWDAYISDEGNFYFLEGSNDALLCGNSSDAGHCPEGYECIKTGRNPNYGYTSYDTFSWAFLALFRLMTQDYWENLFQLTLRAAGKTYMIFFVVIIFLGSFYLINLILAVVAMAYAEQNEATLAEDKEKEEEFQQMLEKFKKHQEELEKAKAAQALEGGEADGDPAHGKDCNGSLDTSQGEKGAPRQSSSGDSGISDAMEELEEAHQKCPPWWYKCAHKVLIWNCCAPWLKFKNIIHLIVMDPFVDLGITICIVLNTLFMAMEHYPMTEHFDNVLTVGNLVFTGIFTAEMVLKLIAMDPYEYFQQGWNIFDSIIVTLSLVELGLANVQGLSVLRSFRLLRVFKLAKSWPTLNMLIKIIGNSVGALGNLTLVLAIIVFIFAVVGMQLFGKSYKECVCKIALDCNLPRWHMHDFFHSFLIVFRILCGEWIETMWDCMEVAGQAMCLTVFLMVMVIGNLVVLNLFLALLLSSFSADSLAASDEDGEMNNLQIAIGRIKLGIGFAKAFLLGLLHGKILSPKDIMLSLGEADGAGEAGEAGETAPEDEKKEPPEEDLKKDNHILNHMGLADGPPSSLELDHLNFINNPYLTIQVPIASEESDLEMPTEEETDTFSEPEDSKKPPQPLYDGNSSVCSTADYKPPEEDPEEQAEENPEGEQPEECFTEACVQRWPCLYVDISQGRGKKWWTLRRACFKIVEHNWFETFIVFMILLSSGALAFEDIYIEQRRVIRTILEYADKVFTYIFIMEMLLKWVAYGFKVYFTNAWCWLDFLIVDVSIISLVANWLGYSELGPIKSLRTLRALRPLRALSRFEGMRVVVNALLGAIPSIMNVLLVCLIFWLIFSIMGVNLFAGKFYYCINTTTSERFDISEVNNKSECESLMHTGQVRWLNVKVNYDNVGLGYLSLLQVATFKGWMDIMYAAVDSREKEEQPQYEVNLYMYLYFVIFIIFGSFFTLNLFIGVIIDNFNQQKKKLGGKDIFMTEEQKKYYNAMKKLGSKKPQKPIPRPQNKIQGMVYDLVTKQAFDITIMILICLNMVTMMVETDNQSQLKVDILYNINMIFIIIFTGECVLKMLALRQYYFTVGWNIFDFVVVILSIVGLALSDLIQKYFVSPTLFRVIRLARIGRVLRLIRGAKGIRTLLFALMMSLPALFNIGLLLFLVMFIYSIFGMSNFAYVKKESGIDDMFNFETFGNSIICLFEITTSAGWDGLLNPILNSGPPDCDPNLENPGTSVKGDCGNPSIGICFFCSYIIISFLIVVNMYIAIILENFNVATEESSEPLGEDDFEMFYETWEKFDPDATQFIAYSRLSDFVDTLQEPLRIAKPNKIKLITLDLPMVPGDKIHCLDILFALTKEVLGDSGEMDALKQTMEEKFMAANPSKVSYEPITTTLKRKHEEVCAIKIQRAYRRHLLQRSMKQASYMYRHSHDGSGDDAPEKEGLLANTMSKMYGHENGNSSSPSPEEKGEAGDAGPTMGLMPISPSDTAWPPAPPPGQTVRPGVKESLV
How it was run: (§1)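 Whole-cell manual patch clamp on non-cardiac NaV1.x channels, run at room temperature. Series resistance was compensated 90% so the command potential was reached within microseconds.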

[14] = Inhibition of ATX-II induced late sodium current (unknown origin) by manual patch clamp method; set-up: species or system Homo sapiens
[15] = Oral bioavailability in Beagle dog; format: ADME, organism-based, Canis lupus familiaris; conditions: in vivo
[16] = Toxicity in dog assessed as adverse event at > 10 uM; set-up: species or system Canis lupus familiaris; conditions: in vivo
How it was run: (§2)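 Single ascending dose studies, with CNS-related adverse events monitored.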

[17] = Clearance in iv dosed Beagle dog; format: ADME, organism-based, Canis lupus familiaris; conditions: in vivo
[18] = Clearance in iv dosed Sprague-Dawley rat; format: ADME, organism-based; conditions: in vivo
[19] = organism: Oryctolagus cuniculus; assay: Cardioprotective activity in New Zealand White rabbit heart assessed as reversal of ATX-II induced late sodium current prolongation in change in duration of monophasic action potential at 90 percent repolarization by electrocardiographic analysis relative to control; format: functional, tissue-based
[20] = organism: Oryctolagus cuniculus; assay: Cardioprotective activity in New Zealand rabbit heart assessed as reversal of ATX-II induced late sodium current increase in QT interval by electrocardiographic analysis; format: functional
[21] = Permeability of compound across basolateral to apical side in human Caco-2 cells; format: ADME, cell-based; conditions: read-out: permeability
[22] = Inhibition of late sodium current channel (unknown origin) at 25 Hz frequency by whole cell patch clamp technique; conditions: Homo sapiens
[23] = Metabolic stability in rat microsomes assessed as half life; format: ADME, Microsome
[24] = organism: Oryctolagus cuniculus; assay: Cardioprotective activity in rabbit assessed as decrease in chemically-induced Torsades des Pointes at 2.5 uM by electrocardiographic analysis; format: functional; set-up: scale not given: the % may be the effect or the level left
[25] = Intrinsic clearance in Sprague-dawley rat hepatocytes; format: ADME, cell-based, Hepatocyte; conditions: read-out: CLH (converted)
[26] = target: T1, Sodium channel protein type 1 subunit alpha; assay: Inhibition of NaV1.1 (unknown origin) at 10 Hz frequency by whole cell manual patch clamp technique; how it was run: as §1
[27] = organism: Oryctolagus cuniculus; assay: Cardioprotective activity in rabbit model of left circumflex artery ligation-induced ischemia assessed as inhibition of VT-VF by electrocardiographic analysis; format: functional, organism-based
[28] = Metabolic stability in dog microsomes assessed as half life; format: ADME, Canis lupus familiaris, Microsome
[29] = organism: Oryctolagus cuniculus; assay: Cardioprotective activity in New Zealand rabbit model of LAD coronary artery occlusion-induced ischemia-reperfusion injury assessed as inhibition of ST segment elevation at 500 nM for 30 mins followed by induction of ischemia for 15 mins and subsequent reperfusion for 15 mins by electrocardiographic analysis; format: functional; conditions: 1 h, time 60 min
[30] = Toxicity in New Zealand rabbit model of LAD coronary artery occlusion-induced ischemia-reperfusion injury assessed as effect on blood pressure at 0.25 to 0.5 uM; set-up: species or system Oryctolagus cuniculus; conditions: in vivo, dose 0.25-0.5 µM
[31] = Half-life in iv dosed cynomolgus monkey; format: ADME, organism-based, Macaca fascicularis; conditions: in vivo
[32] = tested on: Oryctolagus cuniculus; assay: Cardioprotective activity in New Zealand rabbit model of LAD coronary artery occlusion-induced ischemia-reperfusion injury assessed as inhibition of ST segment elevation intravenously administered with compound for 30 mins followed by induction of ischemia for 15 mins and subsequent reperfusion for 15 mins by electrocardiographic analysis; format: functional
[33] = Oral bioavailability in Sprague-Dawley rat; format: ADME, organism-based; conditions: in vivo
[34] = Intrinsic clearance in cynomolgus monkey hepatocytes; format: ADME, cell-based, Macaca fascicularis, Hepatocyte; conditions: read-out: CLH (converted)
[35] = Volume of distribution at steady state in iv dosed cynomolgus monkey; format: ADME, organism-based, Macaca fascicularis; conditions: in vivo, read-out: Vdss
[36] = Intrinsic clearance in Beagle dog hepatocytes; format: ADME, cell-based, Canis lupus familiaris, Hepatocyte; conditions: read-out: CLH (converted)
[37] = organism: Homo sapiens; assay: Inhibition of L-type calcium channel (unknown origin)
[38] = target: T3, Sodium channel protein type 3 subunit alpha (Homo sapiens, UniProt Q9NY46); assay: Inhibition of NaV1.3 (unknown origin) at 25 Hz frequency by whole cell manual patch clamp technique; how it was run: as §1
T3 sequence (Q9NY46 whole entry): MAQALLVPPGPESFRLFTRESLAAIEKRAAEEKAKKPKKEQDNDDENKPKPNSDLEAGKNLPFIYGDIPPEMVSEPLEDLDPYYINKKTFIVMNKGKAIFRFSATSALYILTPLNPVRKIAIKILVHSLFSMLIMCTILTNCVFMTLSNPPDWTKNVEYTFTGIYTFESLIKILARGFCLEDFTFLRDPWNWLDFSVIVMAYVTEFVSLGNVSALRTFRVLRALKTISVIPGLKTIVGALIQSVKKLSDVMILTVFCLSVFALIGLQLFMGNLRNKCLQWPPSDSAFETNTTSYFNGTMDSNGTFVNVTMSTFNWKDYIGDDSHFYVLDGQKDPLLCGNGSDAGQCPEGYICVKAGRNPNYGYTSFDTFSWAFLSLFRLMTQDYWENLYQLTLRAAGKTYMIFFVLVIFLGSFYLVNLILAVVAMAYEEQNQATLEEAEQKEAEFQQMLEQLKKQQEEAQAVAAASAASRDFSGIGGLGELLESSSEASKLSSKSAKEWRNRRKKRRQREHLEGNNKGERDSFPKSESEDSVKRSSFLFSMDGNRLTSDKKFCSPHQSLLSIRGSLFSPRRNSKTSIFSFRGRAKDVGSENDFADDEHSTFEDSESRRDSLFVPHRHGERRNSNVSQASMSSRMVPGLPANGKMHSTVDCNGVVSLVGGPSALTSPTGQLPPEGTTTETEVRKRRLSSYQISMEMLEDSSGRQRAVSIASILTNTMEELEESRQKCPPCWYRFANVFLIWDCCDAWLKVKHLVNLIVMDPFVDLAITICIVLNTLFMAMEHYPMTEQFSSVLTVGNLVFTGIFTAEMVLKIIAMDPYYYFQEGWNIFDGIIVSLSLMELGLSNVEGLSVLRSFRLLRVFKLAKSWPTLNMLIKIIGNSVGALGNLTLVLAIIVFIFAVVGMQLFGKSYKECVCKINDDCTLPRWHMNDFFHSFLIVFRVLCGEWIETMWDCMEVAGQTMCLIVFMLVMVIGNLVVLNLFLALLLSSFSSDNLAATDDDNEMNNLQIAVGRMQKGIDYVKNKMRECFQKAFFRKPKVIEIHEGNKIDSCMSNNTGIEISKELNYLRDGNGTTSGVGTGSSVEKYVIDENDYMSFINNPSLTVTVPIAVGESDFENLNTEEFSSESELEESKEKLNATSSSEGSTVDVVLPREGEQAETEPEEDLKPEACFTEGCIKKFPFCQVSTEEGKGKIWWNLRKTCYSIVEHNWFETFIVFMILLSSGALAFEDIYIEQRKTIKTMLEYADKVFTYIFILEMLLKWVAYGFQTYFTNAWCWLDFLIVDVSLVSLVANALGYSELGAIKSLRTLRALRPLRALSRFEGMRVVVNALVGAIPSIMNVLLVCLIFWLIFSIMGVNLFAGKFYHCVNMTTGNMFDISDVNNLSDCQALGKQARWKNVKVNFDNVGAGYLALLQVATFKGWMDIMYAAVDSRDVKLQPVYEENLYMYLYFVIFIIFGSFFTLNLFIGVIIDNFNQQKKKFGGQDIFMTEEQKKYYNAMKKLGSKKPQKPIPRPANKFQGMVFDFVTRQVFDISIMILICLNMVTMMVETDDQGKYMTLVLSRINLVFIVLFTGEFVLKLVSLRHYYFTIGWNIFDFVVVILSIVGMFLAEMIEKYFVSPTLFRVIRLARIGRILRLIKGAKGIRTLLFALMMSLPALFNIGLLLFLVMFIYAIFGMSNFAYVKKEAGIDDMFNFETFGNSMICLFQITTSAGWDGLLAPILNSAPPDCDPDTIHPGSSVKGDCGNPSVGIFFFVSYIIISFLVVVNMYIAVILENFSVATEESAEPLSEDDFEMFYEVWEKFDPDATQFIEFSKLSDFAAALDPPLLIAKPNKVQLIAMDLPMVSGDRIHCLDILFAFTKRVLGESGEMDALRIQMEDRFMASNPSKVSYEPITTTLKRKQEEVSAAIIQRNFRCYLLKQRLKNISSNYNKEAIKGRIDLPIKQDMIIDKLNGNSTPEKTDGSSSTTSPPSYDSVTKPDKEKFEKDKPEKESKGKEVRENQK

[39] = target: T4, Sodium channel protein type 8 subunit alpha (Homo sapiens, UniProt Q9UQD0); assay: Inhibition of NaV1.6 (unknown origin) at 10 Hz frequency by whole cell manual patch clamp technique; how it was run: as §1
[40] = Clearance in iv dosed cynomolgus monkey; format: ADME, organism-based, Macaca fascicularis; conditions: in vivo
[41] = organism: Oryctolagus cuniculus; assay: Cardioprotective activity in rabbit model of LAD coronary artery occlusion-induced ischemia-reperfusion injury assessed as inhibition of ST segment elevation by measuring maximum efficacy incubated with compound for 30 mins followed by induction of ischemia for 15 mins and subsequent reperfusion for 15 mins by electrocardiographic analysis relative to ranolazine; format: functional; conditions: 0.5 h
[42] = target: T2, Sodium channel protein type 4 subunit alpha; assay: Inhibition of NaV1.4 (unknown origin) at 25 Hz frequency by whole cell manual patch clamp technique; how it was run: as §1
[43] = Oral bioavailability in cynomolgus monkey; format: ADME, organism-based, Macaca fascicularis; conditions: in vivo
[44] = Toxicity in rat assessed as adverse event at > 10 uM; conditions: in vivo; how it was run: as §2
[45] = Volume of distribution at steady state in iv dosed Beagle dog; format: ADME, organism-based, Canis lupus familiaris; conditions: in vivo, read-out: Vdss
[46] = target: NaV1.1 (Homo sapiens, UniProt P35498); assay: Inhibition of NaV1.1 (unknown origin) expressed in cells assessed as inhibition of peak INa current at 10 uM at 25 Hz frequency by whole-cell patch clamp method relative to control; format: cell-based; conditions: cells expressing NaV1.1; how it was run: as §1
[47] = Toxicity in New Zealand rabbit model of LAD coronary artery occlusion-induced ischemia-reperfusion injury assessed as effect on ECG interval at 0.25 to 0.5 uM; set-up: species or system Oryctolagus cuniculus; conditions: in vivo, dose 0.25-0.5 µM
[48] = target: NaV1.5 (Homo sapiens, UniProt Q14524); assay: Inhibition of human NaV1.5 expressed in HEK293 cells assessed as inhibition of peak sodium current measured at frequency 3 Hz at -20 mV resting membrane potential at 3 uM by electrophysiology assay relative to control; format: cell-based; conditions: HEK293 cells expressing human NaV1.5
[49] = target: T4, Sodium channel protein type 8 subunit alpha; assay: Inhibition of NaV1.6 (unknown origin) at 25 Hz frequency by whole cell manual patch clamp technique; how it was run: as §1
[50] = target: Sodium channel protein type 10 subunit alpha (Homo sapiens, UniProt Q9Y5Y9); assay: Inhibition of NaV1.8 (unknown origin) at 10 Hz frequency by whole cell manual patch clamp technique; how it was run: as §1
[51] = organism: Oryctolagus cuniculus; assay: Cardioprotective activity in rabbit model of left circumflex artery ligation-induced ischemia assessed as inhibition of VT-VF at 2.5 uM; format: functional, organism-based
[52] = organism: Oryctolagus cuniculus; assay: Cardioprotective activity in New Zealand rabbit model of LAD coronary artery occlusion-induced ischemia-reperfusion injury assessed as inhibition of ST segment elevation at 0.5 uM for 30 mins followed by induction of ischemia for 15 mins and subsequent reperfusion for 15 mins by electrocardiographic analysis; format: functional; set-up: scale not given: the % may be the effect or the level left; conditions: time 60 min, 1 h
[53] = Half-life in iv dosed Beagle dog; format: ADME, organism-based, Canis lupus familiaris; conditions: in vivo
[54] = target: T3, Sodium channel protein type 3 subunit alpha; assay: Inhibition of NaV1.3 (unknown origin) at 10 Hz frequency by whole cell manual patch clamp technique; how it was run: as §1

## O=C1c2cc(-c3ccc(OC(F)(F)F)cc3)ccc2OCCN1Cc1ncccn1 [ELECLAZINE]
[1]
  Activity: 62%
[2]
  Activity: Active
[3]
  CLint scaled: < 0.25 mL/min/kg
[4]
  Activity: Non-Toxic
[5]
  IC50: 51 µM
[6]
  half-life: 6.58 h
[7]
  solubility: 24 µM (≈ 9.97 µg/mL)
[8]
  half-life: 13 h
[9]
  Papp A→B: 34.6 ×10⁻⁶ cm/s
[10]
  Vd: 2.5 L/kg
[11]
  inhibition (INH): Not Active
[12]
  Activity: 55%
[13]
  IC50: 13 µM
[14]
  IC50: 0.62 µM
[15]
  bioavailability: 100%
[16]
  Activity: Toxic
[17]
  clearance: 0.7 mL/min/kg
[18]
  clearance: 2.33 mL/min/kg
[19]
  IC50: 0.7 µM
[20]
  Activity: Active
[21]
  Papp B→A: 29 ×10⁻⁶ cm/s
[22]
  IC50: 0.88 µM
[23]
  half-life: 3.33 h
[24]
  Activity: 100%
[25]
  CLint scaled: 2.67 mL/min/kg
[26]
  IC50: 96 µM
[27]
  EC50: 1.7 µM
[28]
  half-life: 5.9 h
[29]
  inhibition in vivo at 0.5 µM: 93%
[30]
  Activity: Non-Toxic
[31]
  half-life: 5 h
[32]
  EC50: 0.19 µM
[32]; time 60.0 min
  Activity: Dose-dependent effect
[33]
  bioavailability: 91%
[34]
  CLint scaled: 6 mL/min/kg
[35]
  Vd: 1.5 L/kg
[36]
  CLint scaled: 1 mL/min/kg
[37]
  inhibition: inactive
[38]
  IC50: 3.5 µM
[39]
  IC50: 28 µM
[40]
  clearance: 1.83 mL/min/kg
[41]
  Emax: 93%
[42]
  IC50: 3.3 µM
[43]
  bioavailability: 39%
[44]
  Activity: Toxic
[45]
  Vd: 1.6 L/kg
[46]
  inhibition at 10 µM: 53%
[47]
  Activity: Non-Toxic
[48]
  inhibition at 3 µM: 24%
[49]
  IC50: 4 µM
[50]
  IC50: 18.8 µM
[51]
  Activity: Active
[52]
  Activity: 93%
[53]
  half-life: 27.9 h
[54]
  IC50: 16 µM
